Data published in ChEMBL document CHEMBL2016564, “Conformationally restricted novel pyrazole derivatives: synthesis of 1,8-disubstituted 5,5-dimethyl-4,5-dihydro-1H-benzo[g]indazoles as a new class of PDE4 inhibitors” (Bioorg Med Chem Lett, 2012).
pIC50: −log10 of the molar value.

Legend:
[1] = molecular target: T1, 3',5'-cyclic-AMP phosphodiesterase 4B (Homo sapiens, UniProt Q07343); assay: Inhibition of recombinant His-tagged PDE4B expressed in Sf9 cells using cAMP as substrate at 30 uM preincubated for 15 mins prior substrate addition measured after 1 hr by […]
T1 sequence (Q07343 whole entry): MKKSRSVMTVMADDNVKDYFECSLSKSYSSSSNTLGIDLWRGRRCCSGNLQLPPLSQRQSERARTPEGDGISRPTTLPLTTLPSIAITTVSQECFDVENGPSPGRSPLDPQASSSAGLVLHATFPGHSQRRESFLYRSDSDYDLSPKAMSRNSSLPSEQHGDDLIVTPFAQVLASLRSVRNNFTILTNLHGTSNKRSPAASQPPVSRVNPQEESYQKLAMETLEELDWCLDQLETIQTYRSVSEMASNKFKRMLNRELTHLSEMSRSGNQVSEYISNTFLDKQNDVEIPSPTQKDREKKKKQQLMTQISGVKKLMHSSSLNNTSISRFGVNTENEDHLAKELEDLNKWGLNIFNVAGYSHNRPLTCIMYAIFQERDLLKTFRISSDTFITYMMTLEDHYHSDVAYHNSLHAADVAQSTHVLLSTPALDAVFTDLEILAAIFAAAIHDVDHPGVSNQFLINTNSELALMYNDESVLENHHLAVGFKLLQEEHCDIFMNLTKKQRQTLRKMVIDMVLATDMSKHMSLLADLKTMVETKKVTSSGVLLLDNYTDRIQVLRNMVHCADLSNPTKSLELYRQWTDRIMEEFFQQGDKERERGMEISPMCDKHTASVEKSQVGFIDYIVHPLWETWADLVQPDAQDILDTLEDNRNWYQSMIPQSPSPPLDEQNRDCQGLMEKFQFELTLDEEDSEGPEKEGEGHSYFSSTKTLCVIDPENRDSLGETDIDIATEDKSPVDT
Procedure, shortened: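 In-house purified PDE4B (10 ng) was preincubated 15 min with compound or DMSO vehicle, followed by 1 h with cAMP substrate. After stop solution, detection reagent was applied for 10 min in the dark and luminescence (RLU) was read. % inhibition was taken against vehicle-control RLU and reported as the average with SD.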

[2] = molecular target: 3',5'-cyclic-AMP phosphodiesterase 4D (Homo sapiens) (UniProt Q08499); assay: Inhibition of PDE4D using cAMP as substrate at 30 uM preincubated for 15 mins prior substrate addition measured after 1 hr by […]
Sequence of 3',5'-cyclic-AMP phosphodiesterase 4D (Homo sapiens) (Q08499 whole entry): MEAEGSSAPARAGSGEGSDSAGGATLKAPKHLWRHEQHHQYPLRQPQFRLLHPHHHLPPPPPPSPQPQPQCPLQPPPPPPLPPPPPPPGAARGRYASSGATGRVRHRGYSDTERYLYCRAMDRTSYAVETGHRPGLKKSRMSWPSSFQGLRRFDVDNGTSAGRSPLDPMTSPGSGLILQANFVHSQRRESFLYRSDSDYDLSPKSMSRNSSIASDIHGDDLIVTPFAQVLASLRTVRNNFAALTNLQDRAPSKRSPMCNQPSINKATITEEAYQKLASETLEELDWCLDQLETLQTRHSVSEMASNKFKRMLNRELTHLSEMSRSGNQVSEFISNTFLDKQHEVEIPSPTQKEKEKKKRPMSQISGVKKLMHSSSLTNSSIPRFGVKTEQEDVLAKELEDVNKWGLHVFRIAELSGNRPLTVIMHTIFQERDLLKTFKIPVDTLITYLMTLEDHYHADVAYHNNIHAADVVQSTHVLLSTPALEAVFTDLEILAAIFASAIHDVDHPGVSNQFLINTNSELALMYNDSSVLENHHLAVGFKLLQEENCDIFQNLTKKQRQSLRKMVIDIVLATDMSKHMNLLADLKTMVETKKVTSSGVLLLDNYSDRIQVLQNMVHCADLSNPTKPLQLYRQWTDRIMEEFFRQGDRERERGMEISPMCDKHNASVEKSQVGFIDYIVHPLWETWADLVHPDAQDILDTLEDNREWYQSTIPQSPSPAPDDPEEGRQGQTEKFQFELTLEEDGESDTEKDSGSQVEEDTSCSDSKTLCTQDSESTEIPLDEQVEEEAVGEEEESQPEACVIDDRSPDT
Procedure, shortened: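 Commercially sourced PDE4D (0.5 ng) was preincubated 15 min with compound or DMSO vehicle, then incubated 1 h with cAMP substrate. The reaction was halted with stop solution, and detection reagent was added for 10 min in the dark. Luminescence (RLU) was read, and % inhibition = (vehicle RLU − inhibitor RLU)/vehicle RLU × 100.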

[3] = molecular target: T1, 3',5'-cyclic-AMP phosphodiesterase 4B

Structure (SMILES) | inhibition [1] [%] | inhibition [2] [%] | pIC50 [3]
Cc1ccc(-n2ncc3c2-c2cc(Br)ccc2C(C)(C)C3)cc1 | 64.9 | – | –
CC1(C)Cc2cnn(-c3ccccc3)c2-c2cc([N+](=O)[O-])ccc21 | 72.1 | 55.8 | –
CC1(C)Cc2cnn(-c3ccc(F)cc3)c2-c2cc(NS(C)(=O)=O)ccc21 | 75.1 | – | –
CC1(C)Cc2cnn(-c3ccc(C(F)(F)F)cc3)c2-c2cc(Br)ccc21 | 42.2 | – | –
Cc1cccc(-n2ncc3c2-c2cc([N+](=O)[O-])ccc2C(C)(C)C3)c1C | 72.7 | 54.9 | –
CC1(C)Cc2cnn(-c3ccc(Br)cc3)c2-c2cc(Br)ccc21 | 60.3 | – | –
CC1(C)Cc2cnn(-c3ccc(F)cc3)c2-c2cc(Br)ccc21 | 72.2 | 65.4 | –
CC1(C)Cc2cnn(C(C)(C)C)c2-c2cc(Br)ccc21 | 71.4 | 41.7 | –
CC1(C)Cc2cnn(-c3ccc(Cl)cc3)c2-c2cc(Br)ccc21 | 68.1 | – | –
CC1(C)Cc2cnn(-c3ccc(F)cc3)c2-c2cc([N+](=O)[O-])ccc21 | 66.8 | – | –
CC(C)n1ncc2c1-c1cc(Br)ccc1C(C)(C)C2 | 56.8 | – | –
CC1(C)Cc2cnn(-c3ccc(F)cc3)c2-c2cc(NS(=O)(=O)c3ccccc3)ccc21 | 75.6 | – | –
CC1(C)Cc2cnn(-c3ccccc3)c2-c2cc(Br)ccc21 | 76.2 | 50 | 5.34
Cc1ccc(-n2ncc3c2-c2cc([N+](=O)[O-])ccc2C(C)(C)C3)cc1 | 68.2 | – | –
